Experiments:
[1] = test system: Human alphaherpesvirus 1; test: Antiviral activity against Herpes simplex virus-1 F VR 733 infected in African green monkey Vero cells assessed as inhibition of virus-induced cytopathic effect; assay type: functional; details: Human alphaherpesvirus 1, Strain F ATCC VR 733, Vero
Outline: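 Vero cells (2.5 × 10^4/well) were seeded for 24 h, then the medium was removed. Cells were infected with HSV-1 at 100 TCID50 for 2 h, then given graded compound concentrations. Incubation continued until control CPE reached 4+. Runs were in triplicate, repeated at least three times. IC50 is the minimal concentration inhibiting 50% of CPE, by Reed and Muench.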

[2] = test system: Influenza A virus; test: Antiviral activity against Influenza A virus A/95-359 infected in MDCK cells assessed as inhibition of virus-induced cytopathic effect; assay type: functional, cell-based; details: A/95-359, MDCK
Outline: (§1)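 MDCK cells (2.5 × 10^4/well) seeded 24 h, PBS-washed, infected with influenza A/95-359 at 100 TCID50 for 2 h, then exposed to graded compound concentrations until control CPE reached 4+. IC50 = minimal concentration inhibiting 50% of CPE (Reed and Muench); triplicate, at least three separate experiments. […] SI = TC50/IC50.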

[3] = test system: Coxsackievirus B3; test: Antiviral activity against Coxsackievirus B3 infected in African green monkey Vero cells assessed as inhibition of virus-induced cytopathic effect; assay type: functional; details: Enterovirus B
Outline: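 Vero monolayers were infected with Cox B3 at 100 TCID50 and allowed 2 h adsorption at 37 °C. They were then washed with PBS and kept at 37 °C in MEM with 2% FBS, with or without graded concentrations of test compounds. Read-out was CPE.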

[4] = Cytotoxicity against MDCK cells assessed as growth inhibition after 48 hrs; assay type: cell-based, Canis lupus familiaris; details: dog, read-out: TC50
Outline: (§2)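 Vero or MDCK cells (2.5 × 10^4/well) were seeded for 24 h, then exposed to graded compound concentrations. After 48 h at 37 °C and 5% CO2, cytotoxicity was scored by CPE. TC50 was calculated by Reed and Muench analysis.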

[5] = Cytotoxicity against African green monkey Vero cells assessed as growth inhibition after 48 hrs; assay type: cell-based; details: chlorocebus sabaeus, read-out: TC50; outline: as §2
[6] = Selectivity index, ratio of TC50 for African green monkey Vero cells to IC50 for Herpes simplex virus-1 F VR 733 infected in African green monkey Vero cells; assay type: toxicity; details: read-out: Selectivity Index
Outline: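 Vero cells (2.5 × 10^4/well) seeded 24 h, medium removed, infected with HSV-1 at 100 TCID50 for 2 h, then graded compound concentrations added until control CPE reached 4+. IC50 = minimal concentration inhibiting 50% CPE (Reed and Muench); triplicate, at least three separate experiments. […] SI = TC50/IC50.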

[7] = Selectivity index, ratio of TC50 for MDCK cells to IC50 for Influenza A virus (A/95-359) infected in MDCK cells; assay type: toxicity, cell-based; details: dog, read-out: Selectivity Index; outline: as §1

Row | SMILES | IC50 [1] [µM] | IC50 [2] [µM] | IC50 [3] [µM] | CC50 at 48 h [4] [µM] | CC50 at 48 h [5] [µM] | selectivity ratio [6] | selectivity ratio [7]
1 | C[C@H](CC[C@H](O[C@@H]1OC[C@H](O)[C@H](O)[C@H]1O)C(C)(C)O)[C@H]1CC[C@@]2(C(=O)O)[C@@H]3CCC4=C(CC[C@@H](O[C@@H]5O[C@H](CO)[C@@H](O)[C@H](O)[C@H]5O)C4(C)C)C[C@H]3CC[C@]12C | ≥ 33.3 | > 33.3 | ≥ 33.3 |  |  |  | 
2 | CC(=O)OC[C@H]1O[C@@H](O[C@@H]2CCC3=C(CC[C@@H]4[C@H](CC[C@]5(C)[C@@H]([C@H](C)CC[C@H](O)C(C)(C)O)CC[C@@]45C(=O)O)C3)C2(C)C)[C@H](O)[C@@H](O)[C@@H]1O | ≥ 33.3 | > 11.1 | ≥ 33.3 | 48.1 |  |  | 
3 | C[C@H](CC[C@H](O[C@@H]1OC[C@H](O)[C@H](O)[C@H]1O)C(C)(C)O)[C@H]1CC[C@@]2(C(=O)O)C3=C(CC[C@]12C)[C@@]1(C)CC[C@@H](O[C@@H]2OC[C@H](O)[C@H](O)[C@H]2O)C(C)(C)[C@@H]1CC3 | ≥ 33.3 | > 33.3 | ≥ 33.3 |  |  |  | 
4 | CC(=O)OC[C@H]1O[C@@H](O[C@@H]2CC[C@]3(C)C4=C(CC[C@H]3C2(C)C)[C@]2(C(=O)O)CC[C@H]([C@H](C)CC[C@H](O[C@@H]3OC[C@H](O)[C@H](O)[C@H]3O)C(C)(C)O)[C@@]2(C)CC4)[C@H](O)[C@@H](O)[C@@H]1O | 14.3 | 33.3 | ≥ 33.3 | 57.7 | > 100 | > 7 | 1.7
5 | C[C@H](CC[C@H](O[C@@H]1OC[C@H](O)[C@H](O)[C@H]1O)C(C)(C)O)[C@H]1CC[C@@]2(C(=O)O)[C@@H]3CC[C@H]4C(=CC[C@@H](O[C@@H]5OC[C@H](O)[C@H](O)[C@H]5O)C4(C)C)C[C@H]3CC[C@]12C | ≥ 33.3 | > 33.3 | ≥ 33.3 |  |  |  | 
6 | C[C@H](CC[C@H](O[C@@H]1OC[C@H](O)[C@H](O)[C@H]1O)C(C)(C)O)[C@H]1CC[C@@]2(C(=O)O)C3=C(CC[C@]12C)[C@@]1(C)CC[C@@H](O[C@@H]2O[C@H](CO)[C@@H](O)[C@H](O)[C@H]2O)C(C)(C)[C@@H]1CC3 | ≥ 33.3 | > 33.3 | ≥ 33.3 |  |  |  | 
7 | C[C@H](CC[C@H](O[C@@H]1O[C@H](CO)[C@@H](O)[C@H](O)[C@H]1O)C(C)(C)O)[C@H]1CC[C@@]2(C(=O)O)[C@@H]3CC[C@@H]4C(=CC[C@@H](O[C@@H]5O[C@H](CO)[C@@H](O)[C@H](O)[C@H]5O)C4(C)C)C[C@H]3CC[C@]12C | ≥ 33.3 | 33.3 | ≥ 33.3 | > 100 |  |  | > 3
8 | CC(=O)OC[C@H]1O[C@@H](O[C@@H]2CC=C3C[C@H]4CC[C@]5(C)[C@@H]([C@H](C)CC[C@H](O[C@@H]6OC[C@H](O)[C@H](O)[C@H]6O)C(C)(C)O)CC[C@@]5(C(=O)O)[C@@H]4CC[C@H]3C2(C)C)[C@H](O)[C@@H](O)[C@@H]1O | 19.3 | > 33.3 | ≥ 33.3 |  | > 100 | > 5.2 | 
9 | C[C@H](CC[C@H](O[C@@H]1OC[C@H](O)[C@H](O)[C@H]1O)C(C)(C)O)[C@H]1CC[C@@]2(C(=O)O)[C@@H]3CCC4=C(CC[C@@H](O[C@H]5OC[C@@H](O)[C@@H](O)[C@@H]5O)C4(C)C)C[C@H]3CC[C@]12C | ≥ 33.3 | > 33.3 | ≥ 33.3 |  |  |  | 
10 | C[C@H](CC[C@H](O)C(C)(C)O)[C@H]1CC[C@@]2(C(=O)O)[C@@H]3CCC4=C(CC[C@@H](O[C@@H]5O[C@H](CO)[C@@H](O)[C@H](O)[C@H]5O)C4(C)C)C[C@H]3CC[C@]12C | ≥ 33.3 | 33.3 | ≥ 33.3 | 100 |  |  | 3
11 | C[C@H](CC[C@H](O)C(C)(C)O)[C@H]1CC[C@@]2(C(=O)O)C3=C(CC[C@]12C)[C@@]1(C)CC[C@@H](O[C@@H]2O[C@H](CO)[C@@H](O)[C@H](O)[C@H]2O)C(C)(C)[C@@H]1CC3 | ≥ 33.3 | > 33.3 | ≥ 33.3 |  |  |  | 
12 | CC(=O)OC[C@H]1O[C@@H](O[C@@H]2CC=C3C[C@H]4CC[C@]5(C)[C@@H]([C@H](C)CC[C@H](O)C(C)(C)O)CC[C@@]5(C(=O)O)[C@@H]4CC[C@@H]3C2(C)C)[C@H](O)[C@@H](O)[C@@H]1O | ≥ 33.3 | > 33.3 | ≥ 33.3 |  |  |  | 
